{
  "source": "ChEMBL document CHEMBL2021915",
  "about": "“Synthesis, characterization and biological activity of hydroxyl-bisphosphonic analogs of bile acids” (Eur J Med Chem, 2012)",
  "key": {"PBMC [1]": {"tested_on": "PBMC", "assay": "Inhibition of osteoclastogenesis in human osteoclasts obtained from PBMC assessed as formation of TRAPC positive multinucleated cells at 10^-5 M after 7 days", "type": "functional, cell-based", "how_it_was_run": "(§1)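 Human PBMC from buffy coats (Ficoll), adherent monocytes at 3 × 10^6 cells/cm2 differentiated in DMEM/10% FBS with 25% SH-SY5Y conditioned supernatant, compound (10^-5, 10^-7, 10^-9 M) added with differentiation medium for 7 days. TRACP-positive multinucleated cells counted after fixation and TRACP staining; untreated differentiated cultures = 100%. Duplicates; 4 cultures from two donors.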"}, "Osteoclast": {"tested_on": "Osteoclast", "assay": "Induction of apoptosis in human multinucleated osteoclasts obtained from PBMC assessed as formation of apoptotic nuclear bodies at 10^-5 M after 7 days by Hoechst 33258 staining", "type": "functional, cell-based", "how_it_was_run": "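PBMC-derived osteoclasts (7 days in SH-SY5Y-conditioned differentiation medium) then exposed to compound (10^-5, 10^-7, 10^-9 M) for a further 7 days. Fixed, stained with phalloidin-TRITC (F-actin rings) and Hoechst 33258; multinucleated cells with apoptotic nuclear bodies counted over whole well at 40×, as % of multinucleated TRACP-positive cells. 4 cultures, two donors.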"}, "L929 [2]": {"tested_on": "L929", "assay": "Cytotoxicity against mouse L929 cells assessed as cell viability at 10^-4 to 10^-5 M after 72 hrs by neutral-red uptake assay relative to neridronate", "type": "cell-based", "conditions": "l929, 72 h", "how_it_was_run": "(§2)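 L929 mouse fibroblasts in MEM/10% FCS, 0.8 × 10^3 cells/well, adhered 24 h, then exposed to serial dilutions (10^-4 to 10^-10 M; 10^-2 M PBS pH 7.4 stocks) for 72 h. Neutral red 2 h at 37 °C, extracted with ethanol/acetic acid, OD 540 nm, blank-subtracted; ratio to medium-only control. Triplicate wells, 9 experiments.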"}, "L929 [3]": {"tested_on": "L929", "assay": "Cytotoxicity against mouse L929 cells assessed as cell viability after 72 hrs by neutral-red uptake assay", "type": "cell-based", "conditions": "l929, 72 h", "how_it_was_run": "as §2"}, "Hydroxyapatite [4]": {"tested_on": "Hydroxyapatite", "assay": "Binding affinity to hydroxyapatite assessed as unadsorbed compound level at 40 mg after 24 hrs using 2.5 mg/ml of hydroxyapatite by NMR analysis relative to control", "how_it_was_run": "(§3)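 Compound (about 40 mg) dissolved in 10 mL bidistilled water, pH adjusted to 7.4, stirred at 25 °C in a capped vial with hydroxyapatite; remaining unadsorbed compound in solution followed over time by NMR signal relative to starting signal.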"}, "Hydroxyapatite [5]": {"tested_on": "Hydroxyapatite", "assay": "Binding affinity to hydroxyapatite assessed as unadsorbed compound level at 40 mg after 72 hrs using 7.5 mg/ml of hydroxyapatite by NMR analysis relative to control", "how_it_was_run": "as §3"}, "Hydroxyapatite [6]": {"tested_on": "Hydroxyapatite", "assay": "Binding affinity to hydroxyapatite assessed as unadsorbed compound level at 40 mg after 48 hrs using 5 mg/ml of hydroxyapatite by NMR analysis relative to control", "how_it_was_run": "as §3"}, "PBMC [7]": {"tested_on": "PBMC", "assay": "Inhibition of osteoclastogenesis in human osteoclasts obtained from PBMC assessed as formation of TRAPC positive multinucleated cells at 10^-5 to 10^-9 M after 7 days", "type": "functional, cell-based", "how_it_was_run": "as §1"}, "Hydroxyapatite [8]": {"tested_on": "Hydroxyapatite", "assay": "Binding affinity to hydroxyapatite assessed as unadsorbed compound level at 40 mg after 3 hrs using 2.5 mg/ml of hydroxyapatite by NMR analysis relative to control", "how_it_was_run": "as §3"}, "Hydroxyapatite [9]": {"tested_on": "Hydroxyapatite", "assay": "Binding affinity to hydroxyapatite assessed as unadsorbed compound level at 40 mg after 96 hrs using 10 mg/ml of hydroxyapatite by NMR analysis relative to control", "how_it_was_run": "as §3"}, "[10]": {"assay": "Solubility of the compound in L929 cell culture medium", "type": "physicochemical"}, "[11]": {"assay": "Distribution coefficient, log D of the compound at pH 7.4", "type": "physicochemical", "conditions": "octanol/water", "how_it_was_run": "(§4)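 Log D values were obtained by calculation, not by experimental partitioning.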"}, "[12]": {"assay": "Distribution coefficient, log D of the compound at pH 1.5", "type": "physicochemical", "conditions": "octanol/water", "how_it_was_run": "as §4"}, "Hydroxyapatite [13]": {"tested_on": "Hydroxyapatite", "assay": "Binding affinity to hydroxyapatite assessed as unadsorbed compound level at 20 mg after 24 hrs using 2.5 mg/ml of hydroxyapatite by NMR analysis relative to control", "how_it_was_run": "(§5)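 Bisphosphonate salt dissolved in bidistilled water, pH adjusted to 7.4, and magnetically stirred at 25 °C for the hydroxyapatite adsorption test.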"}, "Hydroxyapatite [14]": {"tested_on": "Hydroxyapatite", "assay": "Binding affinity to hydroxyapatite assessed as unadsorbed compound level at 20 mg after 96 hrs using 10 mg/ml of hydroxyapatite by NMR analysis relative to control", "how_it_was_run": "as §5"}, "Hydroxyapatite [15]": {"tested_on": "Hydroxyapatite", "assay": "Binding affinity to hydroxyapatite assessed as unadsorbed compound level at 20 mg after 72 hrs using 7.5 mg/ml of hydroxyapatite by NMR analysis relative to control", "how_it_was_run": "as §5"}, "Hydroxyapatite [16]": {"tested_on": "Hydroxyapatite", "assay": "Binding affinity to hydroxyapatite assessed as unadsorbed compound level at 20 mg after 48 hrs using 5 mg/ml of hydroxyapatite by NMR analysis relative to control", "how_it_was_run": "as §5"}, "Hydroxyapatite [17]": {"tested_on": "Hydroxyapatite", "assay": "Binding affinity to hydroxyapatite assessed as unadsorbed compound level at 20 mg after 3 hrs using 2.5 mg/ml of hydroxyapatite by NMR analysis relative to control", "how_it_was_run": "as §5"}},
  "note": "Calls of active or inactive are those of the source. The rule behind the calls is not given here.",
  "data": [
    {"smiles": "C[C@H](CCC(=O)O)[C@H]1CC[C@H]2[C@@H]3[C@H](O)C[C@@H]4C[C@H](O)CC[C@]4(C)[C@H]3CC[C@]12C", "values": [
      {"measurement": "inhibition", "setting": "PBMC [1]", "value": "Active"},
      {"measurement": "Activity", "setting": "Osteoclast", "value": "Active"}
    ]},
    {"smiles": "C[C@H](CCC(O)(P(=O)([O-])O)P(=O)([O-])O)[C@H]1CC[C@H]2[C@@H]3[C@H](O)C[C@@H]4C[C@H](O)CC[C@]4(C)[C@H]3CC[C@]12C.[Na+].[Na+]", "values": [
      {"measurement": "Activity", "setting": "L929 [2]", "value": "Non-toxic"},
      {"measurement": "Activity", "setting": "L929 [3]", "value": "Dose-dependent effect"}
    ]},
    {"smiles": "C[C@H](CCC(O)(P(=O)(O)O)P(=O)(O)O)[C@H]1CC[C@H]2[C@@H]3[C@H](O)C[C@@H]4C[C@H](O)CC[C@]4(C)[C@H]3CC[C@]12C", "note": "[listing 1 of 2 here]", "values": [
      {"measurement": "Activity", "setting": "Hydroxyapatite [4]", "value": 64, "unit": "%"},
      {"measurement": "Activity", "setting": "Hydroxyapatite [5]", "value": 12, "unit": "%"},
      {"measurement": "Activity", "setting": "Hydroxyapatite [6]", "value": 32, "unit": "%"},
      {"measurement": "inhibition", "setting": "PBMC [7]", "value": "Active"},
      {"measurement": "Activity", "setting": "Hydroxyapatite [8]", "value": 91, "unit": "%"},
      {"measurement": "Activity", "setting": "Hydroxyapatite [9]", "value": 3, "unit": "%"},
      {"measurement": "Activity", "setting": "Osteoclast", "value": "Active"}
    ]},
    {"smiles": "C[C@H](CCC(O)(P(=O)([O-])O)P(=O)([O-])O)[C@H]1CC[C@H]2[C@@H]3[C@@H](O)C[C@@H]4C[C@H](O)CC[C@]4(C)[C@H]3CC[C@]12C.[Na+].[Na+]", "values": [
      {"measurement": "solubility", "setting": "[10]", "value": "Insoluble"}
    ]},
    {"smiles": "C[C@H](CCC(O)(P(=O)([O-])O)P(=O)([O-])O)[C@H]1CC[C@H]2[C@@H]3[C@H](O)C[C@@H]4C[C@H](O)CC[C@]4(C)[C@H]3C[C@H](O)[C@]12C.[Na+].[Na+]", "values": [
      {"measurement": "solubility", "setting": "[10]", "value": "Insoluble"}
    ]},
    {"smiles": "O=P(O)(O)C(Cl)(Cl)P(=O)(O)O", "note": "[CLODRONIC ACID]", "values": [
      {"measurement": "logD", "setting": "[11]", "value": -5.04},
      {"measurement": "logD", "setting": "[12]", "value": -1.32},
      {"measurement": "Activity", "setting": "Hydroxyapatite [13]", "value": 100, "unit": "%"},
      {"measurement": "Activity", "setting": "Hydroxyapatite [14]", "value": 93, "unit": "%"},
      {"measurement": "Activity", "setting": "Hydroxyapatite [15]", "value": 96, "unit": "%"},
      {"measurement": "Activity", "setting": "Hydroxyapatite [16]", "value": 100, "unit": "%"},
      {"measurement": "Activity", "setting": "Hydroxyapatite [17]", "value": 100, "unit": "%"}
    ]},
    {"smiles": "NCCCCCC(O)(P(=O)(O)O)P(=O)(O)O", "note": "[NERIDRONIC ACID]", "values": [
      {"measurement": "Activity", "setting": "Hydroxyapatite [13]", "value": 96, "unit": "%"},
      {"measurement": "Activity", "setting": "L929 [3]", "value": "Dose-dependent effect"},
      {"measurement": "inhibition", "setting": "PBMC [7]", "value": "Active"},
      {"measurement": "Activity", "setting": "Hydroxyapatite [14]", "value": 67, "unit": "%"},
      {"measurement": "Activity", "setting": "Hydroxyapatite [15]", "value": 82, "unit": "%"},
      {"measurement": "Activity", "setting": "Hydroxyapatite [16]", "value": 85, "unit": "%"},
      {"measurement": "Activity", "setting": "Osteoclast", "value": "Active"},
      {"measurement": "Activity", "setting": "Hydroxyapatite [17]", "value": 98, "unit": "%"}
    ]},
    {"smiles": "C[C@H](CCC(O)(P(=O)(O)O)P(=O)(O)O)[C@H]1CC[C@H]2[C@@H]3[C@H](O)C[C@@H]4C[C@H](O)CC[C@]4(C)[C@H]3CC[C@]12C", "note": "[listing 2 of 2 here]", "values": [
      {"measurement": "logD", "setting": "[11]; read-out: logD", "value": -3.34},
      {"measurement": "logD", "setting": "[12]", "value": 0.44}
    ]},
    {"smiles": "C[C@H](CCC(O)(P(=O)(O)O)P(=O)(O)O)[C@H]1CC[C@H]2[C@@H]3[C@H](O)C[C@@H]4C[C@H](O)CC[C@]4(C)[C@H]3C[C@H](O)[C@]12C", "values": [
      {"measurement": "logD", "setting": "[11]", "value": -4.53},
      {"measurement": "logD", "setting": "[12]", "value": -0.76}
    ]},
    {"smiles": "C[C@H](CCC(O)(P(=O)(O)O)P(=O)(O)O)[C@H]1CC[C@H]2[C@@H]3[C@@H](O)C[C@@H]4C[C@H](O)CC[C@]4(C)[C@H]3CC[C@]12C", "values": [
      {"measurement": "logD", "setting": "[11]; read-out: logD", "value": -3.34},
      {"measurement": "logD", "setting": "[12]", "value": 0.44}
    ]}
  ]
}
